A selection: hits, their analogues and other compounds. The true share with any hit is near 4.9%.
HSF1 activator = HSF-1 activators, primary screen, NIH3T3-HGL cells, MG132 stress, luminescence, single point. NIH3T3-HGL HSF-1 luciferase reporter, 8 h; 100% = twice DMSO control signal. activation, % at 9 µM. 300,000 tested, 1.7% active. AID 504408, 2011;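 active means mean replicate activation of at least 50% with a set share of replicates each reaching 50%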;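 further: 0% = median of the neutral control wells and 100% = twice that signal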
PHOSPHO1 block = PubChem AID 1565 | recombinant PHOSPHO1, absorbance phosphatase assay | 290,000 tested, 1.1% active | inhibition, % at 13.3 µM; in the data active means inhibition above about 60%
HSF1 inh = HSF1 inhibitors in luciferase reporter cells, primary screen, cell-based, NIH3T3, luminescence. NIH3T3-HGL HSE-luciferase, MG132-induced, luminescence 8 h; stronger effect = lower value. 300,000 tested, 0.77% active. activity change, negative = inhibition, % at 7.5 µM (by protocol). AID 2098, 2009;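 active means more than half of replicate wells show activity change below -50%, luminescence cut by over half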;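 further: luciferase reports HSF-1 transcriptional activity via heat shock element; 0% = median of DMSO wells and -100% = zero luminescence signal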
CHT PAM = CHT positive allosteric modulators, primary screen, cell-based, membrane potential dye, choline EC20; 310,000 tested, 0.49% active; High affinity choline transporter 1 (Homo sapiens), Q9GZV3; B-score at 10 µM; AID 488977, 2010; CHT-expressing cells; stronger effect = higher value; LV-AA mutant CHT in HEK293 cells;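 active means initial fluorescence not abnormally high and integrated response B-score, plate-corrected, over 3 SD above library mean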
Target sequence (Q9GZV3 whole entry, looked up): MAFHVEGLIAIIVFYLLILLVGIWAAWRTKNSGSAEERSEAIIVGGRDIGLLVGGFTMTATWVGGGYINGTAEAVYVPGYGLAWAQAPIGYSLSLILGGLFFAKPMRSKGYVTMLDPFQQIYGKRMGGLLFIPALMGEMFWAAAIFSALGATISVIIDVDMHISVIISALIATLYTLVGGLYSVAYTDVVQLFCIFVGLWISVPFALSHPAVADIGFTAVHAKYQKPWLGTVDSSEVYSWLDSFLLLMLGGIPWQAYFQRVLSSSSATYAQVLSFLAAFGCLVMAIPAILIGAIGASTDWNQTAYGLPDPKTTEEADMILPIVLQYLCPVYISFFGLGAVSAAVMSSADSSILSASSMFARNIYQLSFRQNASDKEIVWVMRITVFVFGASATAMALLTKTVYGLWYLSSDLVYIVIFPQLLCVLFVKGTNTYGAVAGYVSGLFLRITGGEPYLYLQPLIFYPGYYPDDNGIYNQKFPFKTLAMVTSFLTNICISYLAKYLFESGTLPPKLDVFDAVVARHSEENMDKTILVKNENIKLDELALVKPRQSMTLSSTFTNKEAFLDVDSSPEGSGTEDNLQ
Hep lipid drop = inhibitors of hepatocyte lipid droplet formation, primary screen, imaging, high-throughput imaging, BODIPY stain. 240,000 tested, 0.4% active. AML12 mouse hepatocytes, oleate lipid droplets. AID 1656, 2009. inhibition, % at 6.5 µM;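 active means lipid droplet intensity inhibited by at least 50%, with more than 500 cells counted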
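Assay system: AML12 hepatocytes (mouse); Probe or stimulus: oleic acid at 100 µM to induce lipid droplet formation; Dosing: compound at 6.5 µM only; Schedule: compound with oleate, overnight; Detection: fluorescence imaging, 20x objective, two fields per well; Measure: % inhibition of lipid droplet signal.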
CHT block = inhibitors of human choline transporter CHT; B-score at 10 µM; 310,000 tested, 0.86% active; High affinity choline transporter 1 (Homo sapiens), Q9GZV3; AID 488975, 2010; CHT-expressing cells, membrane potential dye, choline response; stronger effect = lower value;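 active means B-score over 3 SD under the library average, and starting fluorescence ratio not unusually high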;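 further: choline stimulus applied at its EC90 after an EC20 pre-addition; B-score computed on integrated fluorescence ratio after choline addition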
* hit, by the source's call.

Screening COc1ccc(-n2ccnc2SCC(=O)NCc2ccc(F)cc2)c(OC)c1 returned HSF1 activator 12, PHOSPHO1 block -25, HSF1 inh 3, CHT PAM inactive, Hep lipid drop 5 and CHT block inactive.
CCCCCNc1nc(N2CCCC2)c2c(c1C#N)CCN(C)C2 was read as HSF1 activator 8, PHOSPHO1 block 16, HSF1 inh -4, CHT PAM inactive and CHT block inactive.
`CC1(OC(=O)c2cccs2)C(=O)C=C2C=C3CCCN3C=C2C1=O` (configuration not stated) gave HSF1 activator -14, PHOSPHO1 block 18, HSF1 inh -5, CHT PAM inactive, Hep lipid drop -20 and CHT block -5.3*.
`O/N=C/c1ccc(OCc2ccccc2F)c(Cl)c1` gave HSF1 activator 84*, PHOSPHO1 block 2, HSF1 inh 41, CHT PAM inactive, Hep lipid drop 2 and CHT block inactive.
Cc1ccc(OC(=O)c2ccc(C)c(C)c2)cn1 was read as HSF1 activator 54*, PHOSPHO1 block -15, HSF1 inh 31, CHT PAM inactive and CHT block inactive.
Cc1ccc(C)c(Cn2nnc3c(=O)[nH]c(C4CCN(C(=O)c5cccs5)CC4)nc32)c1 was read as HSF1 activator 76*, PHOSPHO1 block 21, HSF1 inh 27, CHT PAM inactive, Hep lipid drop -21 and CHT block inactive.
`c1ccc(CCCCN2CCN=C2Nc2ccccc2)cc1` gave CHT PAM inactive and CHT block inactive.
`CC(C)N(Cc1nc(COc2ccccc2)no1)Cc1nccn1C` gave HSF1 activator 0, PHOSPHO1 block 57, HSF1 inh -2, CHT PAM inactive, Hep lipid drop -12 and CHT block inactive.
For COc1ccccc1C(=O)C1CCCN(C(=O)CCn2cnnn2)C1 (configuration not stated) the results were HSF1 activator 16, PHOSPHO1 block -22, HSF1 inh 1, CHT PAM inactive, Hep lipid drop 20 and CHT block inactive.
`COc1ccc(NC(=O)Cc2ccc(Cl)cc2)cc1NC(=O)c1ccco1` gave HSF1 activator -9, PHOSPHO1 block 6, HSF1 inh -6, CHT PAM inactive, Hep lipid drop -8 and CHT block inactive.
COC(=O)C(C)Sc1ccc2nnc(-c3ccc(F)cc3)n2n1 (configuration not stated) was read as HSF1 activator -5, PHOSPHO1 block 65*, HSF1 inh -9, CHT PAM inactive and CHT block inactive.
For CCOC(=O)C1=NN(C(=O)Cc2ccccc2)C(O)(c2ccc(Cl)cc2)C1 (configuration not stated) the results were HSF1 activator 32, PHOSPHO1 block 0, HSF1 inh 7, CHT PAM inactive, Hep lipid drop -4 and CHT block inactive.
COc1ccc(-n2c(CN3CCC(C)CC3)nc3ccc([N+](=O)[O-])cc3c2=O)c(OC)c1 was read as HSF1 activator 21, PHOSPHO1 block 53, HSF1 inh 14, CHT PAM inactive, Hep lipid drop 1 and CHT block inactive.
Screening COc1ccc(S(=O)(=O)N2CCC(C(=O)NC3CC(C)(C)NC(C)(C)C3)CC2)cc1 returned HSF1 activator -4, PHOSPHO1 block 70*, HSF1 inh -5, CHT PAM inactive, Hep lipid drop -21 and CHT block inactive.
For Cn1c(CSc2nc3ccccc3s2)nc2ccccc21 the results were HSF1 activator 76*, PHOSPHO1 block 7, HSF1 inh 60, CHT PAM inactive, Hep lipid drop 0 and CHT block inactive.
Screening CCC(=O)Nc1ccc2c(c1)ncn2-c1ccc(C)cc1 returned HSF1 activator 53*, PHOSPHO1 block -12, HSF1 inh 26, CHT PAM inactive, Hep lipid drop 5 and CHT block inactive.
CC(=O)N1CCC2(CC1)C/C(=N\NC(=S)Nc1ccccc1C)c1cc(O)ccc1O2 was read as HSF1 activator -3, PHOSPHO1 block 1, HSF1 inh -12, CHT PAM inactive, Hep lipid drop -1 and CHT block inactive.
Screening Clc1ccc(COn2nnc3ccccc32)c(Cl)c1 returned HSF1 activator 86*, PHOSPHO1 block 45, HSF1 inh 53, CHT PAM inactive, Hep lipid drop 7 and CHT block inactive.
CC(C)c1cc2c(c(O)c1O)[C@@]13CCCC(C)(C)C1CC2OC3=O (some centres not stated) was read as HSF1 activator 66*, PHOSPHO1 block -127, HSF1 inh 53, CHT PAM inactive, Hep lipid drop -8 and CHT block inactive.
Screening Cn1cnnc1SC1c2cccc3cccc(c23)C1NS(=O)(=O)c1ccccc1 (configuration not stated) returned HSF1 activator 24, PHOSPHO1 block -24, HSF1 inh 6, CHT PAM inactive, Hep lipid drop -5 and CHT block inactive.
Screening CCCCOc1ccc(CSc2ncn[nH]2)cc1 returned HSF1 activator 86*, PHOSPHO1 block -16, HSF1 inh 31, CHT PAM inactive, Hep lipid drop 17 and CHT block inactive.
CCCCCC(O)CCC(=O)NNC1=CC(=O)CC(C)(C)C1 (configuration not stated) was read as HSF1 activator 19, PHOSPHO1 block 8, HSF1 inh 1, CHT PAM inactive, Hep lipid drop 1 and CHT block inactive.
O=C(O)CN1C(=O)NC2(CCc3ccccc32)C1=O (configuration not stated) was read as HSF1 activator 6, PHOSPHO1 block 30, HSF1 inh 1, CHT PAM inactive, Hep lipid drop 16 and CHT block inactive.
`Cc1cc(C)cc(NC(=O)c2cc(S(=O)(=O)N3CCCC3)cn2C)c1` gave HSF1 activator 4, PHOSPHO1 block 5, HSF1 inh -1, CHT PAM inactive, Hep lipid drop 3 and CHT block inactive.
`CN1CCN(CCc2nc3cc(NC(=O)COc4ccccc4)ccc3n2C)CC1` gave HSF1 activator 28, PHOSPHO1 block 11, HSF1 inh 26, CHT PAM inactive and CHT block inactive.
For CCc1nn(C(C)C(=O)NCc2cccc(Cl)c2)c(=O)c2cc3occc3n12 (configuration not stated) the results were HSF1 activator -10, PHOSPHO1 block 32, HSF1 inh 4, CHT PAM inactive, Hep lipid drop -1 and CHT block inactive.
For Cc1c[nH]c2cccc(OCC(CNC(C)(C)C)OC(=O)c3ccccc3)c12 (configuration not stated) the results were HSF1 activator -11, PHOSPHO1 block 33, HSF1 inh -2, CHT PAM inactive, Hep lipid drop -10 and CHT block -11*.
